# TDP2 absorb – blocks human TDP2 phosphodiesterase activity; O95551; recombinant TDP2, T5PNP hydrolysis, p-nitrophenol absorbance 415 nm; inhibition, % at 12.8 µM; 370,000 compounds, 0.34% hits; AID 720702;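 active = inhibition above the mean of all tested compounds plus 3 SD, set per campaign, cut at about 25% in these data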;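 note: 0% = DMSO with enzyme and 100% = buffer with substrate but no TDP2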
#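 test system = human TDP2 enzyme | input = TDP2 enzyme at 120 nM final | medium = 50 mM Tris-HCl pH 7.5 with Mg2+, KCl, DTT, BSA | also added = T5PNP substrate, 5 mM | times = 2 h at 37 °C | technique = epi absorbance | benchmarks = high control without enzyme, low control DMSO plus TDP2 | replication = each compound tested once, singlicate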
# MBD2 DNA inh – MBD2-methylated oligo binding inhibition; Q9UBB5; TR-FRET, MBD2 binding to methylated oligonucleotide; inhibition, % at 4.4 µM; 370,000 compounds, 0.31% hits; in the data active = inhibition above about 13%
# UHRF1 MBD2 ctr – blocks human UHRF1 binding to methylated DNA | Q96T88 | 370,000 compounds, 0.75% hits | UHRF1 binding to methylated oligo, TR-FRET | inhibition, % at 4.4 µM; in the data active = inhibition above about 21%;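 note: UHRF1 SRA domain binding a hemimethylated CpG hairpin DNA probe; 0% = median of test compound wells and 100% = reference inhibitor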
# Target sequence (Q96T88 whole entry, looked up, the tested form may be a part): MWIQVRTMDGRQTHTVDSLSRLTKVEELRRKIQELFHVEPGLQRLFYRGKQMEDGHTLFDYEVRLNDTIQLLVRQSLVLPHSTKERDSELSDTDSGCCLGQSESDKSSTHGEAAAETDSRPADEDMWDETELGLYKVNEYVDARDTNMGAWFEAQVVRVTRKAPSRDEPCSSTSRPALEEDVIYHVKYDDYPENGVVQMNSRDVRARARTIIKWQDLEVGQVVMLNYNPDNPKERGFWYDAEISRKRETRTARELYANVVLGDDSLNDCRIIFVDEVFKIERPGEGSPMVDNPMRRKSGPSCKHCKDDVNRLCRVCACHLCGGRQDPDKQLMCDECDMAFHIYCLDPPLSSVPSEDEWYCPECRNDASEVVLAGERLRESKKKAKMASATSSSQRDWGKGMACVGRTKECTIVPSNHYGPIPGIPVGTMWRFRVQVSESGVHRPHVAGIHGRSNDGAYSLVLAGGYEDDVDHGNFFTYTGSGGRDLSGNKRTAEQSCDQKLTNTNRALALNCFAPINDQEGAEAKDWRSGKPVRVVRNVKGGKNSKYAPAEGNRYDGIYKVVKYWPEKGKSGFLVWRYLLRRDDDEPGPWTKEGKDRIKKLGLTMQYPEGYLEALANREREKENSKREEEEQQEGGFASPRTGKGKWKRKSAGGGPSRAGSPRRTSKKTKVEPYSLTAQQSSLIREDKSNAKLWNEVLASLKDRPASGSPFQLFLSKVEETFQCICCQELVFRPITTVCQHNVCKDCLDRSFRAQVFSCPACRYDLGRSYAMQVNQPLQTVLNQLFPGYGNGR
# LEDGF integ inh – blocks HIV-1 LEDGF/p75-dependent DNA integration; TR-FRET IN-LEDGF/p75 DNA integration, Eu/Cy5; inhibition, % at 3.7 µM; 370,000 compounds, 0.64% hits;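 active = inhibition above the screen-wide mean plus 3 SD, cut at about 13% in these data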;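 note: signal is the Cy5 over europium emission ratio at 671 and 618 nm; 0% = plate median of compound wells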
# TDP2 inh conf – human TDP2 inhibition, confirmation. shares compounds with TDP2 absorb. recombinant human TDP2, absorbance read-out. inhibition, % at 12.8 µM. 1,100 compounds, 22% hits; in the data active = inhibition above about 25%;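 note: 0% = vehicle with enzyme and 100% = no enzyme buffer only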
# IN multimer up – HIV-1 integrase multimerization activation, counter-screen; shares compounds with LEDGF integ inh; TR-FRET HIV-1 integrase multimerization, biochemical; activation, % at 7.7 µM; 2,000 compounds, 17% hits; AID 1053131; in the data active = activation above about 8.9%
# TR-FRET interf – optically interferes with TR-FRET readout in LEDGF counter-screen; shares compounds with LEDGF integ inh; AID 1053135; TR-FRET optical interference counterscreen, HIV-1 IN multimerization; 2,000 tested, under 10 active; inhibition, % at 7.7 µM;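 active = inhibition above the mean over all tested compounds plus 3 SD, which no compound reached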;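 note: 0% = integrase with antibodies and DMSO and 100% = antibodies without integrase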
# IN-LEDGF confirm – confirmation of HIV-1 LEDGF/p75-dependent integration inhibitors; shares compounds with LEDGF integ inh; TR-FRET LEDGF/p75-dependent HIV-1 integration, biochemical; inhibition, % at 3.7 µM; 2,000 compounds, 36% hits; AID 1053136; in the data active = inhibition above about 14%
# * hit, by the source's call; x = no result shown. Compounds with a hit are over-represented: about 1.6% of the library has one in this group of screens.
SMILES,TDP2 absorb,MBD2 DNA inh,UHRF1 MBD2 ctr,LEDGF integ inh,TDP2 inh conf,IN multimer up,TR-FRET interf,IN-LEDGF confirm
Cc1nnc2nc(N)[nH]n2c1=O,5.2,0.3,-0.7,-3.8,x,x,x,x
COc1ccc(C(=O)OCCOc2cccc(Cl)c2)cc1S(=O)(=O)N1CCOCC1,-3.4,-1.1,0.3,-3.8,x,x,x,x
Cc1ccc(S(=O)(=O)N2C[C@H]3C(=O)C[C@@H](c4ccccc4F)N(S(=O)(=O)c4ccc(C)cc4)[C@H]3C[C@H]2c2ccccc2F)cc1,-6.0,5.1,1.5,-4.0,x,x,x,x
CC(Nc1cccc2ccccc12)C(=O)N/N=C/c1ccc([N+](=O)[O-])cc1 (configuration not stated),30.9*,-3.0,-2.4,16.2*,0.0,0.3,-1.3,-3.8
CCOC(=O)C1=C(C(=O)OCC)C2N(Cc3ccc(C#N)cc3)c3ccccc3[C@@]23C[C@@H](C(=O)OC)N(S(=O)(=O)c2ccccc2C)C3=N1 (some centres not stated),-3.4,-0.4,2.5,-4.6,x,x,x,x
CCc1nc2ccc(C(=O)NCc3cccs3)cn2c1N(CC)CCN(C)C,4.0,8.8,18.4,2.1,x,x,x,x
O=C(O)c1cccc(S(=O)(=O)Nc2ccc([N+](=O)[O-])cc2O)c1,-6.8,-1.7,3.7,-1.3,x,x,x,x
COc1cc(NS(=O)(=O)c2ccc(NC(=S)NC(=O)/C=C/c3ccco3)cc2)ncn1,36.4*,7.0,45.5*,23.2*,40.7*,7.6,-27.2,36.8*
O=C(CCN1C(=O)c2ccccc2C1=O)N1CCN(Cc2ccccc2)CC1,-3.2,3.6,0.1,-1.1,x,x,x,x
COc1cccc(Cn2cc(COC(=O)NCCc3ccccc3)nn2)c1,0.2,-3.5,0.0,-4.0,x,x,x,x
O=C(Nc1ccc(Cl)cn1)c1ccccc1SCc1ccccc1,16.9,-1.3,-0.3,1.0,x,x,x,x
COc1ccc(C(C[N+](=O)[O-])c2c(C)[nH]n(-c3ccccc3)c2=O)cc1 (configuration not stated),75.0*,12.7,15.9,25.4*,68.8*,5.2,-18.6,21.8*
CCC(CO)Oc1cc(NC(=O)c2ccc(N)cc2)c2ncn(C(C)C)c2c1 (configuration not stated),36.9*,5.9,18.1,13.9*,34.3*,0.6,-3.1,24.8*
Oc1c(Br)cc(Br)cc1CNc1cccc2cccnc12,35.5*,-15.8,-1.6,39.5*,26.9*,0.4,-1.4,21.3*
COc1ccc(C2C(C(=O)N3CCN(C=O)CC3)CC(=O)N2c2ccc(OC)cc2)cc1 (configuration not stated),11.4,-2.7,1.0,-2.1,x,x,x,x
CN1CCN(C2=C(Cl)C(=O)c3ccccc3C2=O)CC1,68.9*,-0.9,16.4,34.2*,80.0*,3.2,-11.6,72.8*
Nn1cnnc1N/N=C/c1cc(Br)cc(Br)c1O,53.9*,4.2,4.0,44.4*,-5.2,0.7,-2.1,-15.9
C/C=C/C(=O)N1CCC(C(=O)NCC2COc3ccccc3O2)CC1 (configuration not stated),-2.0,-3.4,14.1,-1.9,x,x,x,x
Cn1c(=O)c2c(-c3ccccc3)n(-c3ccc(N)cc3)cc2n(C)c1=O,57.8*,-1.9,15.0,40.0*,27.3*,7.3,-25.9,11.4
Cc1c(NC(=O)C2CCCN(S(=O)(=O)c3ccccc3[N+](=O)[O-])C2)c(=O)n(-c2ccccc2)n1C (configuration not stated),0.3,-1.4,1.6,1.8,x,x,x,x
COC(=O)CC[C@H](/C=C/C(=O)OC(C)(C)C)Sc1ccc(C(C)(C)C)cc1,-6.4,0.4,-1.0,4.2,x,x,x,x
Nc1ccc(N(CCO)CCO)cc1,46.1*,-9.3,6.6,23.6*,23.9,12.3*,-62.0,27.6*
Nc1ccc(N2CCCCC2)c2nonc12,82.0*,12.7,12.2,56.2*,88.6*,1.4,-5.0,66.9*
Oc1ccc(Cl)cc1CNc1cccc2cccnc12,31.6*,-16.8,-0.8,36.7*,5.4,-0.2,0.5,5.3
O=C(O)c1ccc(S(=O)(=O)c2ccc3c(c2)C(=O)N(c2ccc(O)cc2)C3=O)cc1,38.0*,-8.8,6.1,15.9*,6.7,1.6,-8.0,6.6
SMILES,TDP2 absorb,MBD2 DNA inh,UHRF1 MBD2 ctr,LEDGF integ inh,TDP2 inh conf,IN multimer up,TR-FRET interf,IN-LEDGF confirm
CCOC(=O)c1c(N)n(CCOC(=O)c2cccs2)c2nc3ccccc3nc12,75.5*,6.3,11.7,32.5*,-6.2,1.0,-3.4,-3.0
COc1cc(CCCN2CCNC[C@H]2Cc2cccc3ccccc23)cc(OC)c1OC,9.1,-0.7,-1.5,43.8*,x,-0.2,1.3,-9.3
CC(C)CN1C(=O)[C@@]2(CC(=O)N(C)C2c2ccccc2)c2cc(-n3cc(CN(C)C)nn3)ccc21 (some centres not stated),-4.3,2.0,8.4,-2.3,x,x,x,x
O=c1[nH]c(Nc2ccc(F)cc2)cc2ccccc12,76.8*,1.6,5.2,52.9*,64.9*,1.3,-4.4,66.6*
CCOc1cc(/C=C2\C(=O)N(CCC#N)N=C2C)ccc1OCC(N)=O,77.5*,5.2,15.0,15.4*,18.3,-2.7,9.6,-0.6
COc1ccc(C(=O)Cn2cnc3ccccc3c2=O)c(OC)c1,5.0,2.7,2.9,2.6,x,x,x,x
COc1ccc2c(c1)Cc1sc(NC(=O)c3ccco3)nc1-2,64.3*,-5.7,-5.4,37.7*,9.7,5.6,-20.0,3.1
CCN=C1S/C(=C\c2ccc(OCC)c(OC)c2)C(=O)N1CC,-10.5,10.2,7.7,-2.6,x,x,x,x
CCOc1cc(N2CCOCC2)c(OCC)cc1NC(=O)CSc1ncccc1C(=O)O,29.6*,-8.3,1.8,28.5*,5.5,1.8,-9.1,3.0
Oc1ccc2ccccc2c1C=Nc1ccc(N2CCOCC2)cc1,31.4*,-15.2,-4.5,28.1*,4.6,1.8,-8.8,-1.4
COc1ccccc1N(/N=C1\Sc2ccccc2C1=O)C(C)=O,27.8*,-7.2,-8.3,16.6*,44.8*,0.3,-1.2,23.3*
CC(COc1ccc(CC#N)cc1)CN1CCC(C(O)(c2ccccc2)c2ccccc2)CC1 (configuration not stated),-16.7,-3.6,5.8,5.6,x,x,x,x
O=C(NC1CCCCCC1)c1cccnc1Sc1ccccc1,7.3,-4.3,-2.2,24.0*,x,0.0,0.2,-2.8
COc1ccc(NC(=O)c2ccc(S(=O)(=O)C(F)F)cc2)c(OC)c1,2.0,10.8,0.9,-0.6,x,x,x,x
CSc1ncccc1C(=O)N1CCCC(C(=O)c2ccc3ccccc3c2)C1 (configuration not stated),7.5,5.4,10.9,15.1*,x,-0.3,1.5,3.8
COc1cc(N)c2ncccc2c1OC,46.5*,-8.7,0.0,27.4*,10.0,3.3,-16.8,-2.9
Cc1ccc(C(=O)NC2CCCCC2)cc1S(=O)(=O)N1CCCC1,4.8,-2.5,0.1,1.3,x,x,x,x
C/C(C=NNC(=O)CSc1nc2ccccc2n1Cc1ccccc1Cl)=C\c1ccccc1,-11.5,-8.7,1.4,5.8,x,x,x,x
Cc1ccccc1CN1CCCCC(NC(=O)c2cc(-c3ccccc3)no2)C1=O (configuration not stated),-1.0,1.5,-0.4,-2.9,x,x,x,x
